Experimental data from the M2OR odorant receptor database.

Tests used:
Details in all cases: stereoisomer not certain
UniProt Q8VGX8 = target: T1, UniProt Q8VGX8
T1 sequence (whole entry): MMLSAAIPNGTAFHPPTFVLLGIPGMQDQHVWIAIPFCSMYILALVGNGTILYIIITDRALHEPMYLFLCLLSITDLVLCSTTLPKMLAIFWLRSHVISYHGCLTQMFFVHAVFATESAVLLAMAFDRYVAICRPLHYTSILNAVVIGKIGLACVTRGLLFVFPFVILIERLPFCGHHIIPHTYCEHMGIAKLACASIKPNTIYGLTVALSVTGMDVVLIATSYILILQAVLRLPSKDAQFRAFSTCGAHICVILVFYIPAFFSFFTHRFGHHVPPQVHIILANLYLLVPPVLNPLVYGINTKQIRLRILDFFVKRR
Procedure, shortened: (§1)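 Each receptor–molecule pair is labelled responsive or non-responsive (inactive) according to whether the original authors judged the measured signal statistically different from baseline. The data were taken from the main text and supplementary material of published papers and checked for typos and inconsistencies. Assay methods differed by source, with transient luciferase assays in mammalian cell lines being common.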

UniProt Q8VGY6 = target: T2, UniProt Q8VGY6
T2 sequence (whole entry): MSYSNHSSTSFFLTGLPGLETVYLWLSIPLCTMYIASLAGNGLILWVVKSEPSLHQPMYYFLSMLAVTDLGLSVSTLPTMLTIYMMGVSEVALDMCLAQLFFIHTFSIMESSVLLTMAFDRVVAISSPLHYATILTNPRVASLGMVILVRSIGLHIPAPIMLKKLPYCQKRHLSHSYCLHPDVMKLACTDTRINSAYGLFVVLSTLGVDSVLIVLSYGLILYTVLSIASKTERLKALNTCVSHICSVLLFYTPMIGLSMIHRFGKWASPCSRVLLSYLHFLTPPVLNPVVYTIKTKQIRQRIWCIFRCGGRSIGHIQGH
Procedure, shortened: as §1

UniProt Q8VGZ2 = target: T3, UniProt Q8VGZ2
T3 sequence (whole entry): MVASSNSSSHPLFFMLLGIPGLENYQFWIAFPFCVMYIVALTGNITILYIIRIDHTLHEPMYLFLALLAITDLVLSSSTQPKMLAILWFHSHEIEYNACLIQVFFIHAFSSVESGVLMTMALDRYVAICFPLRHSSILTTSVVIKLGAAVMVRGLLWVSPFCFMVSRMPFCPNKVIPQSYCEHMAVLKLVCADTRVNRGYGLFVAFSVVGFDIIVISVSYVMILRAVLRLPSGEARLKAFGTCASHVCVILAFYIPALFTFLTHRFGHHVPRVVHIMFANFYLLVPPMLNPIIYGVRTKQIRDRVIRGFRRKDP
Procedure, shortened: as §1

UniProt Q8VGZ7 = target: T4, UniProt Q8VGZ7
T4 sequence (whole entry): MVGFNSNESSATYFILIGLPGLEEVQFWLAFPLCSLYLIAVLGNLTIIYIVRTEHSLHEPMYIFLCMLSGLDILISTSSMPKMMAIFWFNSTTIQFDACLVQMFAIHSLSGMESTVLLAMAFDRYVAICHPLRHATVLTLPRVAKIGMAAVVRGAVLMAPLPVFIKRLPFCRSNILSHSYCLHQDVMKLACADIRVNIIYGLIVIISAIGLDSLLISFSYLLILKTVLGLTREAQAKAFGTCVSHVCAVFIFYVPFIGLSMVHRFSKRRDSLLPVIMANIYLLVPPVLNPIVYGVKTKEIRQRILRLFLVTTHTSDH
Procedure, shortened: as §1

UniProt Q8VH10 = target: T5, UniProt Q8VH10
T5 sequence (whole entry): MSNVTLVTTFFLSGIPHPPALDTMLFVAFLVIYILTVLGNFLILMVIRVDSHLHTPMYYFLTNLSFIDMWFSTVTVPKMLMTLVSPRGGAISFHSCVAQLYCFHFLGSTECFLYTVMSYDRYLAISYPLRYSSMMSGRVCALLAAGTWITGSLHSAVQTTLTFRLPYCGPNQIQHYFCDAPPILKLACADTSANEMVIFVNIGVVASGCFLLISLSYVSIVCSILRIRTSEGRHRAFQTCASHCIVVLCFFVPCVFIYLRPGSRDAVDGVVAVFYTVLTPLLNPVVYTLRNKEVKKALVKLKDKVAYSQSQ
Procedure, shortened: as §1

UniProt Q8VH18 = target: T6, UniProt Q8VH18
T6 sequence (whole entry): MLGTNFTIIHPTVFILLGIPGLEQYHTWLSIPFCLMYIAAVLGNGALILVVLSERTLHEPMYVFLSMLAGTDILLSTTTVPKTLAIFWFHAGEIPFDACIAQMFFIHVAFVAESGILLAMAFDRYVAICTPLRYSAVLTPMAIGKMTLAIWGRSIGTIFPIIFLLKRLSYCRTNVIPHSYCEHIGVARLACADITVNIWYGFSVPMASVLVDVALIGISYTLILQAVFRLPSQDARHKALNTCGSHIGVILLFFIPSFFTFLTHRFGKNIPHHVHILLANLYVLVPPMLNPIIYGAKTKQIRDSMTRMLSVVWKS
Procedure, shortened: as §1

UniProt Q8VH20 = target: T7, UniProt Q8VH20
T7 sequence (whole entry): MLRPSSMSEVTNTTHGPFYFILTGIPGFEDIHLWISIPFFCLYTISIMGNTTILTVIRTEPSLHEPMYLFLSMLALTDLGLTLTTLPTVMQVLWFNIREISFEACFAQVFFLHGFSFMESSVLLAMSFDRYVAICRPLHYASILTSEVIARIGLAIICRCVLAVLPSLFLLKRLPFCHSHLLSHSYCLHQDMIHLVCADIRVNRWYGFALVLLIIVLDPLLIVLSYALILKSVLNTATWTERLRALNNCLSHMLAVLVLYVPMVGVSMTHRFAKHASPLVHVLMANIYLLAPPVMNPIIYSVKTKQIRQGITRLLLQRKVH
Procedure, shortened: as §1

UniProt Q924X8 = target: T8, UniProt Q924X8
T8 sequence (whole entry): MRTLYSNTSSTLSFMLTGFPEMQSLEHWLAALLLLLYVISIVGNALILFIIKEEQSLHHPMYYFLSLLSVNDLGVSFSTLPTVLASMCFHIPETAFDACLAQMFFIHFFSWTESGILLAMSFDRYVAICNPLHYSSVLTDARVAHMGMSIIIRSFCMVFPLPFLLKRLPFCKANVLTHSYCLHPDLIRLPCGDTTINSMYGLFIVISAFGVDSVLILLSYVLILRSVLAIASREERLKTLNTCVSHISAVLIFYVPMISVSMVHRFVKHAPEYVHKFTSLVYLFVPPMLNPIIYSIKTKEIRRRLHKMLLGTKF
Procedure, shortened: as §1

UniProt Q9EPN9 = target: T9, UniProt Q9EPN9
T9 sequence (whole entry): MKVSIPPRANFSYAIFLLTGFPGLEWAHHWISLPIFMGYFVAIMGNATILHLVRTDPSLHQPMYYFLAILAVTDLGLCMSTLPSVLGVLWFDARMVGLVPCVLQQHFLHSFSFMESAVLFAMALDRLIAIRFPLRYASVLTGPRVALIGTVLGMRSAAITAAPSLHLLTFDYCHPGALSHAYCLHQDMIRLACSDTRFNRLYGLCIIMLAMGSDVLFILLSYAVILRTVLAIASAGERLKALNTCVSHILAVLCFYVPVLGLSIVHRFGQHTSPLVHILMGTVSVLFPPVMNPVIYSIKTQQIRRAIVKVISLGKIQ
Procedure, shortened: as §1

UniProt Q9R0K2 = target: UniProt Q9R0K2
Procedure, shortened: as §1

UniProt Q9WU86 = target: T10, UniProt Q9WU86
T10 sequence (whole entry): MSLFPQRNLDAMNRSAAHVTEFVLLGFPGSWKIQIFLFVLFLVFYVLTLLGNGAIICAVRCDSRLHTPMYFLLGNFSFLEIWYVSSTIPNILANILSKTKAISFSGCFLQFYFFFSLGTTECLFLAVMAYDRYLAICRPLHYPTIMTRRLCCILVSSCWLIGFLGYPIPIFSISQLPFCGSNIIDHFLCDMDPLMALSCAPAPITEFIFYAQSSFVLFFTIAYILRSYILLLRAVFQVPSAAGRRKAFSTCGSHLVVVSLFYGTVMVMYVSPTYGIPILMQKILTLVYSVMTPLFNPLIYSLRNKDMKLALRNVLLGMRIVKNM
Procedure, shortened: as §1

UniProt Q9WU94 = target: T11, UniProt Q9WU94
T11 sequence (whole entry): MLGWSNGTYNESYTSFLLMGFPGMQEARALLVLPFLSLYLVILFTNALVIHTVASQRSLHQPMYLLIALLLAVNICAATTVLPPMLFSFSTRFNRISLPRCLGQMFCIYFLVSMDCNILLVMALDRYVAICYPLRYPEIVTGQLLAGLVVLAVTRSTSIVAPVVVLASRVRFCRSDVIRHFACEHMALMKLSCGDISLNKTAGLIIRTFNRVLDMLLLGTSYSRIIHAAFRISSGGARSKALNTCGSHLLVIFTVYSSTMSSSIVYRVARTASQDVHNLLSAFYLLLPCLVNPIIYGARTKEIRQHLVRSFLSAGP
Procedure, shortened: as §1

UniProt Q9WVD7 = target: T12, UniProt Q9WVD7
T12 sequence (whole entry): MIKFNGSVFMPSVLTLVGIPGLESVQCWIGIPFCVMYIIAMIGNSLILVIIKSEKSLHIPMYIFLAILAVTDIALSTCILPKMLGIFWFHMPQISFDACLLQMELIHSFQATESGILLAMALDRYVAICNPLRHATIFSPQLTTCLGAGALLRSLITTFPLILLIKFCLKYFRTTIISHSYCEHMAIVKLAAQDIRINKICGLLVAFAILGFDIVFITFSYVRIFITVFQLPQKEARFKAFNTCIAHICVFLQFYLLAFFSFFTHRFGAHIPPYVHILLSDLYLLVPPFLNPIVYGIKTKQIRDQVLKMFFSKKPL
Procedure, shortened: as §1

UniProt Q8VH16 = target: T13, UniProt Q8VH16
T13 sequence (whole entry): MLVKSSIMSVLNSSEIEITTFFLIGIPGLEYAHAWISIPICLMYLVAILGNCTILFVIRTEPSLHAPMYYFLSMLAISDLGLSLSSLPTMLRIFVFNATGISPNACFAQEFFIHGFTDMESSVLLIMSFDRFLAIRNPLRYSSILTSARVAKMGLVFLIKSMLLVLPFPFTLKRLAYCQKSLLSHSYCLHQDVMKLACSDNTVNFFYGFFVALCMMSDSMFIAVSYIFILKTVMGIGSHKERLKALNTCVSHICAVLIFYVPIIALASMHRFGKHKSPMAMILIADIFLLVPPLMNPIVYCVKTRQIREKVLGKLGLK
Procedure, shortened: as §1

UniProt Q8VH21 = target: T14, UniProt Q8VH21
T14 sequence (whole entry): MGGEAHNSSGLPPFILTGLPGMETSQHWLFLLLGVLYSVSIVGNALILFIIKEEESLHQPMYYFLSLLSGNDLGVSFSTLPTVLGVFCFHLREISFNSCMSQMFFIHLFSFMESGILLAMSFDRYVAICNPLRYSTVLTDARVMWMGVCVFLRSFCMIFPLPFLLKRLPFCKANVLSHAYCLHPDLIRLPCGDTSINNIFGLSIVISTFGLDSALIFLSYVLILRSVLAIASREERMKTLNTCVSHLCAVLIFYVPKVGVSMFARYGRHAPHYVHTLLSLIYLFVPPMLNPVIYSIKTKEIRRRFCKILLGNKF
Procedure, shortened: as §1

UniProt Q924H8 = target: T15, UniProt Q924H8
T15 sequence (whole entry): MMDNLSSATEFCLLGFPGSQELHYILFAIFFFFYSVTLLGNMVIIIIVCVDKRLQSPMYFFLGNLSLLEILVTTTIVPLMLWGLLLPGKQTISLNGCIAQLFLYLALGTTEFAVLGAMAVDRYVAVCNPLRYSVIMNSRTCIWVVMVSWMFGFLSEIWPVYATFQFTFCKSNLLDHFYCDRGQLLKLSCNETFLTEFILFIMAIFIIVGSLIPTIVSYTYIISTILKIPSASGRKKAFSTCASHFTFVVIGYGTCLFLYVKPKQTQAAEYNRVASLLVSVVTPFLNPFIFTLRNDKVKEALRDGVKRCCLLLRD
Procedure, shortened: as §1

UniProt Q99NH4 = target: T16, UniProt Q99NH4
T16 sequence (whole entry): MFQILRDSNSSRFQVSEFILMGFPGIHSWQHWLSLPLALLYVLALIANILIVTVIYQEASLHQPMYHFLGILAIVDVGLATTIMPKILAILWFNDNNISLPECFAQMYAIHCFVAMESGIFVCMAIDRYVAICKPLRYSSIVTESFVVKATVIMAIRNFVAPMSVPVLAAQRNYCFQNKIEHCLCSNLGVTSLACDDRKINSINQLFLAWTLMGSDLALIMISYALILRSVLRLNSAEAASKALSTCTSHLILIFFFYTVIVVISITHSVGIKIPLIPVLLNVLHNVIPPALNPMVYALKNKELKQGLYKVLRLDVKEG
Procedure, shortened: as §1

Measured: odorant receptor agonist call

Chain of UniProt Q9R0K2 (Q9R0K2 as listed by the source): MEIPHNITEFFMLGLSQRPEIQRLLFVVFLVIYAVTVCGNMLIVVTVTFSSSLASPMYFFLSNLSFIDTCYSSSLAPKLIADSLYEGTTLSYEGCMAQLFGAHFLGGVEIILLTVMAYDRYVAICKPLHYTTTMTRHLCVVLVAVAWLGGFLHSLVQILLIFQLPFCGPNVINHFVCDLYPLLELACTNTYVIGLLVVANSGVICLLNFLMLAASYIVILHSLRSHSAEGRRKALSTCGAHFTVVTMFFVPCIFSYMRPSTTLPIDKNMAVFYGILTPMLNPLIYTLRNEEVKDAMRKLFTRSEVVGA

CCCCCCC(=O)[O-].[H+]
active: UniProt Q8VGX8 | UniProt Q8VGZ2 | UniProt Q8VH18 | UniProt Q8VH20 | UniProt Q9WVD7
not listed: UniProt Q8VH16 | UniProt Q8VH21 | UniProt Q924H8 | UniProt Q99NH4
inactive: all other assays above

CCCCCC=CCCC=O
inactive: UniProt Q8VGZ7 | UniProt Q8VH16 | UniProt Q8VH21 | UniProt Q924H8
active: UniProt Q8VGZ2 | UniProt Q8VH20

O=C([O-])CCCCC(=O)[O-].[H+].[H+]
active: UniProt Q924X8
inactive: UniProt Q8VGX8 | UniProt Q8VH18 | UniProt Q99NH4 | UniProt Q9WU94 | UniProt Q9WVD7

CSSSC
active: UniProt Q8VH20
inactive: UniProt Q8VGZ2 | UniProt Q8VGZ7 | UniProt Q8VH16 | UniProt Q8VH21 | UniProt Q924H8

CCCO
inactive: UniProt Q8VGZ2 | UniProt Q8VGZ7 | UniProt Q8VH16 | UniProt Q8VH20 | UniProt Q8VH21 | UniProt Q924H8

CCc1ccc(O)cc1
inactive: UniProt Q8VGZ2 | UniProt Q8VGZ7 | UniProt Q8VH16 | UniProt Q8VH20 | UniProt Q8VH21 | UniProt Q924H8

CCOC(=O)C(C)CC (stereo unspecified)
inactive: UniProt Q8VGZ2 | UniProt Q8VGZ7 | UniProt Q8VH16 | UniProt Q8VH20 | UniProt Q8VH21 | UniProt Q924H8

CC1CCC(C(C)C)C(=O)C1 (stereo unspecified)
inactive: UniProt Q8VGZ2 | UniProt Q8VGZ7 | UniProt Q8VH16 | UniProt Q8VH20 | UniProt Q8VH21 | UniProt Q924H8

CCCCCCCCOC=O
inactive: UniProt Q8VGZ2 | UniProt Q8VGZ7 | UniProt Q8VH16 | UniProt Q8VH20 | UniProt Q8VH21 | UniProt Q924H8
